ChEMBL document CHEMBL5380852, “N'-Phenylacetohydrazide Derivatives as Potent Ebola Virus Entry Inhibitors with an Improved Pharmacokinetic Profile” (J Med Chem, 2023)
Activity calls are given as the source filed them. The rule behind the calls is not given here.

Key:
[1] = Tmax in BALB/c mouse brain at 50 mg/kg, po measured upto 24 hrs by LC-MS/MS method; assay type: ADME, organism-based; conditions: in vivo
How it was run: (§1)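 Male BALB/c mice aged 8–12 weeks (20–35 g) received one dose in a solution of 90% PBS pH 7.4, 5% solutol HS-15 and 5% NMP: 10 mg/kg i.p. or 50 mg/kg p.o. Three mice per time point, sampled up to 24 h. Plasma and brain were taken at each point and assayed by LC–MS/MS. Parameters came from noncompartmental analysis.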

[2] = AUClast in BALB/c mouse brain at 50 mg/kg, po measured upto 24 hrs by LC-MS/MS method; assay type: ADME, organism-based; design: dose 50 mg/kg, time < 24 hrs, route po; conditions: in vivo; how it was run: as §1
[3] = AUClast in BALB/c mouse brain at 10 mg/kg, ip measured upto 24 hrs by LC-MS/MS method; assay type: ADME, organism-based; design: time < 24 hrs, dose 10 mg/kg, route ip; conditions: in vivo; how it was run: as §1
[4] = AUClast in BALB/c mouse plasma at 10 mg/kg, ip measured upto 24 hrs by LC-MS/MS method; assay type: ADME, organism-based; design: dose 10 mg/kg, time < 24 hrs, route ip; conditions: in vivo; how it was run: as §1
[5] = Selectivity index, ratio of CC50 for human HeLa cells to EC50 for pseudotyped Ebola virus infected in HeLa cells; assay type: toxicity, cell-based; conditions: read-out: Ratio CC50/EC50
[6] = Tmax in BALB/c mouse brain at 10 mg/kg, ip measured upto 24 hrs by LC-MS/MS method; assay type: ADME, organism-based; conditions: in vivo; how it was run: as §1
[7] = Tmax in BALB/c mouse plasma at 10 mg/kg, ip measured upto 24 hrs by LC-MS/MS method; assay type: ADME, organism-based; conditions: in vivo; how it was run: as §1
[8] = Tmax in BALB/c mouse plasma at 50 mg/kg, po measured upto 24 hrs by LC-MS/MS method; assay type: ADME, organism-based; conditions: in vivo; how it was run: as §1
[9] = Cmax in BALB/c mouse plasma at 50 mg/kg, po measured upto 24 hrs by LC-MS/MS method; assay type: ADME, organism-based; design: dose 50 mg/kg, time < 24 hrs, route po; conditions: in vivo; how it was run: as §1
[10] = Inhibition of EBOV-GP to human C-terminal Flag tagged NPC1 protein protein interaction at 50 uM by ELISA
How it was run: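 GP particles were cleaved with thermolysin (250 μg/mL, 1 h, 37 °C; stopped with 1 mM phosphoramidon) and captured on plates by anti-GP mAb KZ52. Purified Flag-tagged human NPC1 domain C (10 μg/mL), expressed in HEK293T, was added with or without compound at 50 μM. Bound protein was detected with anti-Flag-HRP and TMB at 450 nm, n = 3.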

[11] = Cmax in BALB/c mouse brain at 50 mg/kg, po measured upto 24 hrs by LC-MS/MS method; assay type: ADME, organism-based; design: time < 24 hrs, dose 50 mg/kg, route po; conditions: in vivo; how it was run: as §1
[12] = Selectivity index, ratio of CC50 for african green monkey Vero E6 cells to EC50 for wild type Zaire EBOV mayinga; assay type: cell-based, Vero C1008; conditions: read-out: Ratio CC50/EC50
[13] = AUClast in BALB/c mouse plasma at 50 mg/kg, po measured upto 24 hrs by LC-MS/MS method; assay type: ADME, organism-based; design: time < 24 hrs, dose 50 mg/kg, route po; conditions: in vivo; how it was run: as §1
[14] = Cytotoxicity against human HeLa cells assessed as reduction in cell viability incubated for 24 hrs by MTS assay; assay type: toxicity, cell-based
How it was run: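 HeLa cells (2×10^4/well) were grown in DMEM with 10% FBS and exposed to compound at 0–200 μM for 24 h. Viability was read by MTS reduction at 490 nm, as a percentage of untreated cells, and CC50 was derived.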

Ebolavirus = assay: Antiviral activity against pseudotyped Ebola virus infected in HeLa cells preincubated for 1 hr followed by viral infection and measured after 48 hrs by steady-glo luciferase assay; assay type: functional, organism-based; conditions: Orthoebolavirus
How it was run: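 HeLa cells (2×10^4/well; DMEM, 10% FBS, 1% L-glutamine, 37 °C, 5% CO2) were pretreated with compound for 1 h at 37 °C, then given 5000 TCID50 of HIV-luciferase lentivirus pseudotyped with EBOV-GP. After 48 h, cells were washed, lysed and luciferase read. Primary screen was at 10 μM final. […] EC50 is the mean of three independent experiments, from normalized dose–response fits with 95% CI.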

[15] = Cmax in BALB/c mouse plasma at 10 mg/kg, ip measured upto 24 hrs by LC-MS/MS method; assay type: ADME, organism-based; design: dose 10 mg/kg, time < 24 hrs, route ip; conditions: in vivo; how it was run: as §1
[16] = Cmax in BALB/c mouse brain at 10 mg/kg, ip measured upto 24 hrs by LC-MS/MS method; assay type: ADME, organism-based; design: time < 24 hrs, dose 10 mg/kg, route ip; conditions: in vivo; how it was run: as §1

Compound `O=C(CCNCCN1CCN(Cc2ccccc2)CC1)NN(c1ccccc1)c1ccccc1` has a Tmax [1] of 24 h, an AUClast [2] of 7109.56 ng·h/mL and an AUClast [3] of 3886.74 ng·h/mL. It also gave an AUClast [4] of 83.83 ng·h/mL, a selectivity ratio [5] of 274 and a Tmax [6] of 8 h. For the same compound, the Tmax [7] was 4.8 min, the Tmax [8] was 0.25 h and the Cmax [9] was 93.62 ng/mL. For the same compound, the inhibition [10] was “Active”, the Cmax [11] was 341.33 ng/mL and the selectivity ratio [12] was 13.1. It also gave an AUClast [13] of 152.76 ng·h/mL.

`CN(C)CCOc1ccc(/C(=C(/CCCl)c2ccccc2)c2ccccc2)cc1` [TOREMIFENE] showed a CC50 at 24 h [14] greater than 100000 nM and an EC50 (Ebolavirus) of 70 nM.

Work on `O=C(CCNCCC1CCN(Cc2ccccc2)CC1)NN(c1ccccc1)c1ccccc1` yielded a Cmax [15] of 283.42 ng/mL, a Tmax [1] of 4 h and an AUClast [3] of 1142.02 ng·h/mL. The AUClast [4] was 559.47 ng·h/mL, the selectivity ratio [5] was 115 and the Tmax [6] was 8 h. The Tmax [7] was 4.8 min, the Tmax [8] was 0.25 h and the Cmax [16] was 51.03 ng/mL. It also gave a selectivity ratio [12] of 31.5.
